This is an account of results in ChEMBL document CHEMBL4602608, “Isoquinoline Kelch-like ECH-Associated Protein 1-Nuclear Factor (Erythroid-Derived 2)-like 2 (KEAP1-NRF2) Inhibitors with High Metabolic Stability” (J Med Chem, 2020).

What is called IC50 is the concentration that inhibits the measured activity by half. Lower therefore signals greater potency. For orientation: logD means lipophilicity at a set pH, counting ionised and neutral species. Higher therefore signals higher lipophilicity.

In one data set the target is Keap1/Nrf2 (Homo sapiens, UniProt Q14145). Kind of data set: Inhibition of Keap1-Nrf2 Interaction (unknown origin) by fluorescence anisotropy. The format is protein assay. Background: Fluorescence polarisation rises when a labelled molecule tumbles more slowly, as on binding a larger partner.
Chain of Keap1/Nrf2 (Q16236 whole entry): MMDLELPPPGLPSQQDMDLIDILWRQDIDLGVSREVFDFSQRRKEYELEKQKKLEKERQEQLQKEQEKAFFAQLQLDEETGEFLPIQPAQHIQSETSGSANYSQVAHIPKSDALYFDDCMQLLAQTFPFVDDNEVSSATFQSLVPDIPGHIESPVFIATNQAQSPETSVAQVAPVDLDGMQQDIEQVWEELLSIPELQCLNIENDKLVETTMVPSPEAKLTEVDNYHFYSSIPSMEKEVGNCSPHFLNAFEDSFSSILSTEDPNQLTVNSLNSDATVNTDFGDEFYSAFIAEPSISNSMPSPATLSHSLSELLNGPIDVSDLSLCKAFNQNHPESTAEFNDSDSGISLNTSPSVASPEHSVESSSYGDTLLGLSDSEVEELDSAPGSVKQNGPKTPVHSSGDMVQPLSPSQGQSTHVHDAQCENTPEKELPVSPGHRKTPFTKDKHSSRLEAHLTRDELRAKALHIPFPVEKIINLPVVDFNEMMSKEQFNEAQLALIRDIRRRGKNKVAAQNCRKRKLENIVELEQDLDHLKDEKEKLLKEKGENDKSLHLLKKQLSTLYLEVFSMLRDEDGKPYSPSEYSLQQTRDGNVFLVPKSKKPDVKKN
Chain of Keap1/Nrf2 (Q14145 whole entry): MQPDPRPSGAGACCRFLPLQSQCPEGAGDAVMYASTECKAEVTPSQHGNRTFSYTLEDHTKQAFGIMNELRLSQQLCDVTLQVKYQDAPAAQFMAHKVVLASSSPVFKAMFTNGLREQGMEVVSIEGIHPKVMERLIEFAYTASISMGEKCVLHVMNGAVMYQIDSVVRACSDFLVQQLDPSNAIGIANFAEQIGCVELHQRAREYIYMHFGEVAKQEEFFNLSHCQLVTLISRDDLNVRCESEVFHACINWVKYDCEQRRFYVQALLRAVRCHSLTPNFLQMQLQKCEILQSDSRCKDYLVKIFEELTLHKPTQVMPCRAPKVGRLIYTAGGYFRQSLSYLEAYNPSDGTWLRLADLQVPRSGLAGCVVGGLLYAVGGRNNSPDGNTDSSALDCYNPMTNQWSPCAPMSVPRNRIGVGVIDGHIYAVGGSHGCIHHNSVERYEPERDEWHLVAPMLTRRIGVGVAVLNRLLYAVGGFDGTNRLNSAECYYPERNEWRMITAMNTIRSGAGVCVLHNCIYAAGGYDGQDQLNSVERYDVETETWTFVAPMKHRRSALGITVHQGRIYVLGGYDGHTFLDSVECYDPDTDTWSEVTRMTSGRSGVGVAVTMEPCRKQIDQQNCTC
Data set [1] in a line: Partition coefficient, logD between n-octanol and pH 7.4 buffer by HPLC analysis. It counts as physicochemical. To be noted: n-octanol/pH 7.4 buffer.
A short description of data set [2]: Half life in human liver microsomes in presence of NADPH by LC-MS/MS analysis. The format is ADME, Microsome. For orientation: Microsomes from liver hold many membrane-bound enzymes, among them those of drug oxidation.
Data set [3] concerns the target T1, Keap1/Nrf2 (Homo sapiens) (UniProt Q16236+Q14145). Kind of data set: Inhibition of Keap1-Nrf2 Interaction in human HaCaT cells assessed as increase in Nrf2 protein level at 0.25 uM incubated for 16 hrs by Western blot analysis relative to control. It counts as cell-based. In a few lines:
(§1)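 HaCaT keratinocytes were grown in DMEM with 10% FBS and 1% antibiotics, then treated at 70–80% confluence in complete medium, with DMSO as vehicle. RIPA lysates (~40 μg protein) were run on 10% SDS-PAGE and immunoblotted for NRF2 and NQO1, with β-actin as loading control and chemiluminescent detection. Values are mean fold change versus DMSO from two biological replicates.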

Data set [4] has as its target T1, Keap1/Nrf2 (Homo sapiens). The data set can be described thus: Inhibition of Keap1-Nrf2 Interaction in human HaCaT cells assessed as increase in NQO1 protein level at 0.25 uM incubated for 16 hrs by Western blot analysis relative to control. It counts as cell-based. In a few lines: as §1

T1 sequence (Q14145 whole entry, looked up): as the sequence (Q14145 whole entry) above
T1 sequence (Q16236 whole entry, looked up): as the sequence (Q16236 whole entry) above

In the case of `COc1ccc(S(=O)(=O)Nc2ncc(N(CC(=O)O)S(=O)(=O)c3ccc(OC)cc3)c3ccccc23)cc1`, at Keap1/Nrf2, the IC50 is 1100 nM. Also, the logD in data set [1] is -0.5.

With `O=C(O)CN(c1cnc(N(CC(=O)O)S(=O)(=O)c2ccc(O)cc2)c2ccccc12)S(=O)(=O)c1ccc(O)cc1`, the IC50 on Keap1/Nrf2 is 350 nM. For the same compound, the t1/2 in data set [2] is 0.05 h.

In the case of `COc1ccc(S(=O)(=O)N(CC(=O)O)c2cnc(N(CC(=O)O)S(=O)(=O)c3ccc(F)cc3)c3ccccc23)cc1`, on Keap1/Nrf2, the IC50 was 280 nM. This compound registered a logD in data set [1] of -1.9.

Turning to `O=C(O)CN(c1ncc(N(CC(F)(F)F)S(=O)(=O)c2ccc(F)cc2)c2ccccc12)S(=O)(=O)c1ccc(F)cc1`, half-maximal inhibition on Keap1/Nrf2 (IC50) required 420 nM. In data set [1], this compound showed a logD of 0.6. Moreover, the t1/2 in data set [2] was more than 3 h.

In turn, `COc1ccc(S(=O)(=O)N(CCF)c2cnc(N(CC(=O)O)S(=O)(=O)c3ccc(OC)cc3)c3ccccc23)cc1` yielded an IC50 at Keap1/Nrf2 of 210 nM. In data set [1], the logD is -0.1. Further, in data set [2], the t1/2 is 0.967 h.

In the case of `COc1ccc(S(=O)(=O)N(CC(F)F)c2cnc(N(CC(=O)O)S(=O)(=O)c3ccc(OC)cc3)c3ccccc23)cc1`, the IC50 at Keap1/Nrf2 came to 55 nM. The logD in data set [1] was found to be 0.2. For the same compound, the t1/2 in data set [2] amounted to 1.62 h.

Turning to `COc1ccc(S(=O)(=O)Nc2cnc(N(C(C)C(=O)O)S(=O)(=O)c3ccc(OC)cc3)c3ccccc23)cc1` (stereo not given), at Keap1/Nrf2, it took 2300 nM to reach half-maximal inhibition (IC50). This compound also displayed a logD in data set [1] of -1.1.

On Keap1/Nrf2, `COc1ccc(S(=O)(=O)N(CC(=O)O)c2ncc(N(CC(F)(F)F)S(=O)(=O)c3ccc(F)cc3)c3ccccc23)cc1` registered an IC50 of 120 nM. The compound further gave a logD in data set [1] of 0.5. The t1/2 in data set [2] was more than 3 h.

Regarding `COc1ccc(S(=O)(=O)N(CC(F)(F)F)c2cnc(N(CC(=O)O)S(=O)(=O)c3ccc(F)cc3)c3ccccc23)cc1`, the IC50 against Keap1/Nrf2 turned out to be 130 nM. In addition, in data set [1], the logD is 0.6. The t1/2 in data set [2] was more than 3 h.

At Keap1/Nrf2, `COc1ccc(S(=O)(=O)N(CC(=O)O)c2ncc(N(CC(=O)O)S(=O)(=O)c3ccc(F)cc3)c3ccccc23)cc1` had an IC50 of 240 nM. In addition, the logD in data set [1] was -1.8.

For the compound `O=C(O)CN(c1cnc(N(CC(=O)O)S(=O)(=O)c2ccc(F)cc2)c2ccccc12)S(=O)(=O)c1ccc(F)cc1`, the concentration for half-maximal inhibition (IC50) at Keap1/Nrf2 came out at 430 nM.

In the case of `COC(=O)[C@]12CCC(C)(C)C[C@H]1[C@H]1C(=O)C=C3[C@@]4(C)C=C(C#N)C(=O)C(C)(C)[C@@H]4CC[C@@]3(C)[C@]1(C)CC2`, the fold change (FC) in data set [3] was 3.34; in data set [4], 1.43.

The compound `COc1ccc(S(=O)(=O)N(C)c2cnc(N(CC(=O)O)S(=O)(=O)c3ccc(OC)cc3)c3ccccc23)cc1` returned an IC50 at Keap1/Nrf2 of 1000 nM. The compound also gave a logD in data set [1] of 0. For the same compound, the t1/2 in data set [2] was 0.1 h.

Take `COc1ccc(S(=O)(=O)Nc2cnc(N(CC(=O)O)S(=O)(=O)c3ccc(OC)cc3)c3ccccc23)cc1`: on Keap1/Nrf2, it took 230 nM to reach half-maximal inhibition (IC50). Also, the t1/2 in data set [2] was 0.617 h.

The compound `COc1ccc(S(=O)(=O)N(CC(F)(F)F)c2cnc(N(CC(=O)O)S(=O)(=O)c3ccc(OC)cc3)c3ccccc23)cc1` showed a logD in data set [1] of 0.5. Besides, in data set [2], the t1/2 amounted to 2.27 h.
